Shown are actives, neighbours in structure and some others; about 3.2% of the full set was active somewhere.
DAT uptake mod = modulates human dopamine transporter uptake under cocaine. Q01959. LLC-PK1 hDAT cells, [14C]-dopamine uptake with cocaine IC80; actives deviate in either direction. B-score at 10 µM. 110,000 tested, 1.3% active. AID 449768;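 active means Z score or B-score, a plate-position-corrected score, falls beyond the plate's 99.7% confidence bounds, in either direction; inactive means both scores lie inside the 99.7% bounds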;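 further: scored against the spread of the other compound wells on the same plate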
EphB4 antag = antagonists of human EphB4-ephrin-B2 interaction; P54760; EphB4 LBD / TNYL-RAW-Alexa532 peptide, fluorescence polarization; inhibition, % at 7 µM; 97,000 tested, 0.15% active;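 active means inhibition above the screen-wide mean inhibition plus 3 SD, cut at about 15% in these data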;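 further: 0% = DMSO wells and 100% = excess unlabeled TNYL-RAW peptide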
PLK1 kinase inh = inhibitors of human PLK1 kinase; P53350; recombinant PLK1 kinase, TR-FRET peptide phosphorylation; inhibition, % at 10 µM; 97,000 tested, 0.53% active; AID 619;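 active means inhibition of 50% or more in the single-concentration screen; inactive means inhibition below 50%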;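 further: 0% = DMSO max control and 100% = H-89 dihydrochloride min control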
Target sequence (P53350 whole entry, looked up): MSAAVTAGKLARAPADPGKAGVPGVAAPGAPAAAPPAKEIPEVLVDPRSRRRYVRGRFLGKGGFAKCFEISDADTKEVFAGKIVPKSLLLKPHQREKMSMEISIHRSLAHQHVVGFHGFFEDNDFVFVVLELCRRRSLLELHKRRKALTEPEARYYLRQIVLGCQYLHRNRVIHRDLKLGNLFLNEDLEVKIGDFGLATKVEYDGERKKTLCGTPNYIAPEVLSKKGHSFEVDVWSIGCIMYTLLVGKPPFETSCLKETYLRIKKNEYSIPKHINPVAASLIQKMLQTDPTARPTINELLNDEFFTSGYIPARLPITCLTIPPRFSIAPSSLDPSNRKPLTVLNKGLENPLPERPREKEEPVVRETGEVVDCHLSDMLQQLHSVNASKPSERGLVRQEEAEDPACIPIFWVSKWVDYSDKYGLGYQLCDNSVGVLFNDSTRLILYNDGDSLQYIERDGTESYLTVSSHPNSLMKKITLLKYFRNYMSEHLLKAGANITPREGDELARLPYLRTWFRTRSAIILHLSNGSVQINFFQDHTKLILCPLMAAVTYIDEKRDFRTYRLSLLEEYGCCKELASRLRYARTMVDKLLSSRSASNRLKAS
FAK inh = inhibitors of human focal adhesion kinase; 97,000 tested, 0.84% active; inhibition, %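 (tested at 7 µM)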; biochemical FAK kinase activity assay; in the data active means inhibition above about 19%;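 further: 0% = DMSO and 100% = reference compound high control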
PLK1 PBD inh = Plk1 (human) PBD binding inhibition; AID 693; 97,000 tested, 0.13% active; Plk1 PBD phosphopeptide binding, fluorescence polarization; inhibition, %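 (tested at about 20 µM)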; in the data active means inhibition above about 34%, passing the limit was not always enough
HIV Rev-RRE inh = disrupts HIV-1 Rev binding to RRE RNA. Rev peptide-RRE RNA binding, FRET. inhibition, % at 8 µM. 97,000 tested, 0.79% active. AID 704;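 active means inhibition above the screen-wide mean plus 3 SD, cut at about 35% in these data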;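 further: 0% = median DMSO wells and 100% = median Neomycin B control wells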
Target sequence (P05866 whole entry, looked up): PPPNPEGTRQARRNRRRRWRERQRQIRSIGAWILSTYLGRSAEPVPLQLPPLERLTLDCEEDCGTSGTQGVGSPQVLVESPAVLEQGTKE
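Test system: Cy5-tagged RRE RNA duplex with fluorescein-tagged Rev peptide; Probe or stimulus: labelled Rev peptide; Schedule: 5 min preincubation and 15 min binding, 25 °C; Signal: FRET fluorescence readout; Evaluation: % inhibition from 671/540 nm acceptor-to-donor ratio, scaled between controls; Control set: DMSO and neomycin B.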
PLK1 inh conf = confirmation of human PLK1 kinase inhibitors. inhibition, % at 10 µM. 210 tested, 20% active. recombinant PLK1 kinase, TR-FRET peptide phosphorylation. shares compounds with PLK1 kinase inh;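 active means inhibition at or above 50% in each of two repeat confirmation tests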;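 further: 0% = DMSO max control and 100% = H-89 kinase-blocked min control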
TR-FRET interf = interferes with the Plk1 assay readout, not true inhibition; shares compounds with PLK1 kinase inh; Plk1 TR-FRET assay interference, compound added post-reaction; inhibition (interference), % at 10 µM; 210 tested, under 10 active;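 active means both duplicate runs show 50% or greater inhibition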;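 further: 0% = DMSO max control and 100% = H-89 min control inhibited reaction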
* hit, by the source's call; / = not tested or not shown; [ ] = another dose, or the depositor's remark.

SMILES	DAT uptake mod	EphB4 antag	PLK1 kinase inh	FAK inh	PLK1 PBD inh	HIV Rev-RRE inh	PLK1 inh conf	TR-FRET interf
COCCn1c(SCC(=O)N2CCN(c3ccccc3)CC2)nc2c(c1=O)SC(C)C2 (stereo unspecified)	-0.186	/	/	/	/	/	/	/
COc1ccc(CCNC(=O)CSc2ccc(-c3ccccc3)nn2)cc1OC	2*	0.9	-8.8	9.3	-12.7	3.5	/	/
O=C(Nc1ncc2c(n1)CC(c1ccccc1)CC2=O)c1ccco1 (stereo unspecified)	-0.998	5.7	-12.4	0.1	-4.5	6.9	/	/
O=C(CN(Cc1ccccc1)S(=O)(=O)c1ccc(Br)cc1)NCc1ccco1	0.649	-4.1	84.9*	0.8	11.5	8.4	-8.3	-58.0
CC(C)(C)C1CC=C2C(C#N)=C(N)C(C#N)(C#N)C(c3cccs3)C2C1 (stereo unspecified)	-0.643	-0.2	-16.4	-0.9	-17.1	48.6*	/	/
CC1=C(CC(=O)c2ccccc2)C(=O)c2ccccc2C1=O	/	-4.5	-5.8	10.0	-27.7	3.6	/	/
CNc1nc(OCC(F)(F)F)nc(N2CCN(C34CC5CC(CC(C5)C3)C4)CC2)n1	/	3.6	4.4	0.1	4.5	0.0	/	/
COc1cccc(C2CC(c3ccc(Cl)cc3Cl)n3nc(N)nc3N2)c1 (stereo unspecified)	0.92	-0.3	75.5*	-5.5	-28.2	9.3	-5.6	-51.5
COc1ccc(C2OC(=O)CC2C(=O)N2CCN(c3cc(Cl)ccc3C)CC2)cc1OC (stereo unspecified)	0.962	-3.6	75.8*	0.3	-18.9	-0.9	-4.9	-52.4
O=C1CN(C(=O)COC(=O)c2ccccc2NCc2ccco2)c2ccccc2N1	-1.61	0.2	-7.6	0.0	-0.9	9.5	/	/
O=C(c1ccco1)N1CCN(CC(O)COc2ccc3oc4ccccc4c3c2)CC1 (stereo unspecified)	2.57*	0.4	-4.9	4.4	10.8	10.4	/	/
CN(C)C=Nc1ncc2c3ccccc3n(CCN(C)C)c2c1C#N	2.95*	1.1	45.4	18.3	0.8	6.4	/	/
Fc1ccc(Br)cc1C1C=C(c2cccnc2)Nc2ncnn21 (stereo unspecified)	-0.159	6.2	88.2*	5.5	-7.5	21.6	46.0	-50.7
COc1ccc2c(C)cc(N3CCOCC3)nc2c1	0.514	6.6	-1.7	0.2	-9.3	10.8	/	/
COc1ccccc1-c1nnc2sc(C3CCCCC3)nn12	1.85*	/	/	/	/	/	/	/
Cc1cccc(NC(=O)NCCN2C(=O)C3C4C=CC(C4)C3C2=O)c1 (stereo unspecified)	-1.45	4.8	73.3*	-4.4	2.1	6.0	-6.4	-53.4
O=C(Cn1nc(Cc2cccnc2)c2ccccc2c1=O)NCc1ccc2c(c1)OCO2	-0.806	-2.8	72.3*	-0.9	6.3	4.9	21.1	-49.2
CCn1c(SCC(=O)NCc2ccccc2)nnc1-c1c[nH]c2ccccc12	1.16	0.5	-9.4	0.5	2.8	-2.8	/	/
COc1cc2oc3ccccc3c2cc1N(CC(=O)N1CCCCC1)S(=O)(=O)c1ccc(C)cc1	-0.148	1.4	-7.0	0.0	18.2	4.3	/	/
Cc1ccc(C)c(S(=O)(=O)C(C#N)c2nc3ccccc3nc2N2CCOCC2)c1 (stereo unspecified)	-1.03	-10.3	-3.3	-5.0	14.8	3.6	/	/
COc1ccc(C(=O)c2c(-c3ccsc3)oc3ccc(-c4ccc(OC)cc4)cc23)cc1	-1.79	/	/	/	/	/	/	/
CCNc1ccc(Br)cc(C(=O)/C=C/c2ccc3c(c2)OCO3)c1=O	0.546	-13.1	3.8	8.6	-9.1	27.2	/	/
Brc1ccc(Oc2nnnn2-c2ccccc2)cc1	-0.0464	-9.3	74.5*	-8.3	4.9	5.2	-8.6	-45.4
O=C(Nc1ccccc1C(F)(F)F)N1CCC(n2c(=O)[nH]c3ccccc32)CC1	0.0863	-4.1	-4.3	1.3	9.0	-2.4	/	/
N#CCC(=O)Nc1sc2c(c1C(N)=O)CCCC2	-0.072	-2.1	70.2*	7.5	-19.0	6.2	-3.8	-53.7
SMILES	DAT uptake mod	EphB4 antag	PLK1 kinase inh	FAK inh	PLK1 PBD inh	HIV Rev-RRE inh	PLK1 inh conf	TR-FRET interf
Cc1oc(-c2cccc(Cl)c2)nc1CN1CCCC(C(=O)NCc2ccco2)C1 (stereo unspecified)	0.473	-7.4	2.8	-2.2	8.0	3.3	/	/
CCC(Sc1nnc2c3ccccc3n(CC)c2n1)C(=O)Nc1sc2c(c1C#N)CCCC2 (stereo unspecified)	1.6	11.1	-9.5	-1.4	-1.3	10.6	/	/
Cn1c(=O)c2c(nc(NCc3ccccc3)n2Cc2ccc(F)cc2)n(C)c1=O	0.0553	2.0	4.0	-8.9	3.9	2.4	/	/
C=C(C)c1cccc(C(C)(C)NC(=O)N2CCN(c3ccccn3)CC2)c1	1.08	3.1	74.3*	5.6	7.5	9.6	-8.7	-58.1
CC(C)NC(=O)NC(=O)CSc1nnc(COc2ccccc2F)n1C(C)C1CC2CCC1C2 (stereo unspecified)	2.6*	4.7	-8.1	-5.4	-7.9	-3.8	/	/
CCOC(=O)c1c(NC(=O)c2ccc(N3C(=O)C4C5C=CC(C5)C4C3=O)cc2)sc2c1CCCC2 (stereo unspecified)	0.871	-1.5	4.6	-8.2	-14.3	-3.6	/	/
O=C(c1ccc2c(=O)n3c(nc2c1)CCCCC3)N1CCN(C(c2ccccc2)c2ccccc2)CC1	-4.15*	-0.1	-2.7	2.8	17.0	-8.8	/	/
N#CCC1c2ccccc2CCN1C(=O)Nc1cccc(Cl)c1 (stereo unspecified)	-2.14	-7.2	-4.2	5.1	17.4	1.7	/	/
COc1ccc(N2CS(=O)(=O)/C(=C/N(C)C)C2=O)cc1	-0.359	7.1	-1.1	-0.3	-23.9	6.4	/	/
CCOC(=O)COC(=O)c1ccc(O)cc1	-1.75	/	/	/	/	/	/	/
O=C(COc1ccccc1)Nc1nnc(-c2ccc(Cl)s2)o1	-0.466	-1.7	72.3*	3.6	-1.3	2.2	-7.4	-53.7
COc1ccc(S(=O)(=O)C(C#N)c2nc3ccccc3nc2N2CCCCC2)cc1 (stereo unspecified)	-0.244	-1.4	-6.8	-5.0	1.4	30.2	/	/
Nc1c(C(=O)c2ccccc2)sc2snc(SCC(=O)c3ccccc3)c12	1.13	1.9	20.6	8.7	-47.3	77.8*	/	/
COc1cccc(C(=O)n2cnnc2N)c1OC	-0.378	4.5	127.5*	-3.0	-6.8	4.9	1.3	-56.1
OCCCNC(=S)Nc1ccc2nc(-c3ccccn3)c(-c3ccccn3)nc2c1	0.372	2.5	-5.0	4.5	1.5	36.1*	/	/
O=C(c1oc(=O)c2ccccc2c1-c1ccccc1)N1CCC(O)CC1	0.535	-2.7	77.6*	-2.5	28.6	3.2	3.6	-52.0
CC1Cc2nc(SCC(=O)Nc3nccs3)n(C)c(=O)c2S1 (stereo unspecified)	1.42	-9.0	73.0*	-0.7	6.8	1.4	63.9*	-49.7
Cc1ccc(Cl)cc1NC1=NC(=S)N(C(C)C)C12CCCCC2	0.024	2.6	-9.0	1.5	-5.6	4.0	/	/

Source: PubChem (several laboratories)
